Data: article PMC8266733 (Acta physiologica (Oxford, England), 2021)
“Also recorded” adds a separate entry of the source.

Experiments:
[1] = system: Hela-Parkin or Hela-Parkin/USP30 cells
[2] = biological target: T1, USP30 (Homo sapiens, UniProt Q70CQ3); assay: TOM20 ubiquitination and turnover; format: cell-based
T1 sequence (Q70CQ3 1-517): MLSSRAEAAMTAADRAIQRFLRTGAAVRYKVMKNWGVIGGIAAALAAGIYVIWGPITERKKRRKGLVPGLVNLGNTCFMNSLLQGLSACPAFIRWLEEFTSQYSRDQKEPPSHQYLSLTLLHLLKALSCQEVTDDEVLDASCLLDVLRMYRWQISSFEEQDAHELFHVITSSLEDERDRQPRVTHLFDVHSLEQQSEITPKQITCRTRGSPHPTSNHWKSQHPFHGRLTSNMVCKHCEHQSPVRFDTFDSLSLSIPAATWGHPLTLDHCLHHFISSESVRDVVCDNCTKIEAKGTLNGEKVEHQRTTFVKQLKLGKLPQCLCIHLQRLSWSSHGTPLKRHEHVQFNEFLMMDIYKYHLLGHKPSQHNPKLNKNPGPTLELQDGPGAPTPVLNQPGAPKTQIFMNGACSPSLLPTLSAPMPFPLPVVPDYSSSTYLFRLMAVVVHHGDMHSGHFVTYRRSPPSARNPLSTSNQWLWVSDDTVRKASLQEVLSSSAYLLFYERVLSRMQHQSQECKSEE
Summary of the method: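 HeLa-Parkin cells, with or without lentivirally expressed Myc-USP30, were pretreated with test compound at several concentrations. They were then exposed to 5 μM oligomycin plus 5 μM antimycin A for up to 18 h, with 10 μM QVD during 18 h exposures. RIPA lysates (pH 8.0, on ice) were immunoblotted for ubiquitinated TOM20, TOM20, TOM40 and TIM23 with infrared detection. Three independent experiments.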

[3] = system: HeLa-Parkin cells expressing USP30; assay: FACS analysis of A/O-induced mitophagy using mt-Keima fluorescence; format: cell-based
Summary of the method: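 HeLa-Parkin and HeLa-Parkin cells with lentivirally expressed Myc-USP30, stably expressing mt-Keima, grown in DMEM/10% FBS. Pretreated with DMSO or test compound at 3 μg/ml, then exposed to 1 μM oligomycin plus 1 μM antimycin A for 1.5 h (legend: 2 h). Cells were trypsinized, PBS-washed and resuspended in PBS. Flow cytometry scored cells with lysosomal (pH 4) mt-Keima.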

[4] = system: Hela cells, Hela cells expressing YFP-Parkin and PINK1 KO Hela cells expressing YFP-Parkin; format: cell-based
Summary of the method: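 Parental HeLa, HeLa stably expressing YFP-Parkin, and PINK1 KO HeLa expressing YFP-Parkin were pretreated with test compound at 1 or 3 μg/ml. They were then given 5 μM oligomycin plus 5 μM antimycin A; the 18 h exposure included 10 μM QVD. Cells were lysed on ice in RIPA buffer (pH 8.0, protease inhibitors) and blotted for TOM20 ubiquitination, TOM20 and NDP52. Infrared secondaries were imaged; three independent experiments.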

[5] = system: Hela-Parkin and Hela-Parkin cells expressing USP30; assay: Seahorse assay of oxygen consumption; format: cell-based; details: 24 h of ST-539 treatment at high dose
[6] = system: WT and Mfn2−/− MEF cells; assay: Mitochondrial morphology by confocal microscopy; format: cell-based, mouse; details: 3 or 10 μg/ml ST-539, 24 h
[7] = Plasma pharmacokinetics after i.p. injection, LC-MS/MS; format: in vivo; details: 25 mg/kg i.p., mice
Summary of the method: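 Adult male mice were dosed once at 25 mg/kg i.p. with test compound in 1% DMSO/sesame oil. Serial blood was taken at 0.083, 0.25, 0.5, 1, 2, 4 and 8 h, with terminal cardiac puncture at 24 h, into K2EDTA tubes kept on ice. Plasma was frozen at −70 °C and assayed by LC-MS/MS (n=3 per time point). Parameters were derived from the concentration-time curve.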

[8] = Tissue concentrations 24 hours post-dose, LC/MS/MS; format: in vivo; details: 25 mg/kg i.p., Male C57BL/6 Mice
Summary of the method: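 Mice were given a single 25 mg/kg i.p. dose of test compound in 1% DMSO/sesame oil and euthanized at 24 h. Transcardial perfusion preceded brain collection; heart was also harvested. Tissues were rinsed in cold distilled water, blotted dry, weighed and stored on dry ice. Concentrations (ng/g) were measured by LC/MS/MS.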

[9] = system: mt-Keima mice; assay: In vivo mitophagy in mt-Keima mice
Summary of the method: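 mt-Keima mice of both sexes received test compound in 1% DMSO/sesame oil at 25 mg/kg/day i.p. for five doses; controls got vehicle (n=4 control, n=5 treated). In heart and liver sections, mt-Keima was excited sequentially at 458 and 561 nm with 570–695 nm emission. Four images per tissue were averaged and normalized to the control mean (set to one). Heart and liver LC3 I/II were immunoblotted against actin.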

[10] = system: mt-Keima mice; details: mouse, in vivo
[11] = biological target: T1, USP30; details: this compound and similar structures; cited from earlier work

SMILES: N#CC(C#N)=NNc1ccc(OC(F)(F)F)cc1 [FCCP, Carbonyl cyanide-p-trifluoromethoxyphenylhydrazone]
- TMRM staining (mitochondrial membrane potential) [1]: significant loss of staining

SMILES: CC(C)(C)NS(=O)(=O)c1cccc2c(NC(=O)C(Cc3ccccc3)NC(=O)c3ccccc3)cccc12 (stereo not shown) [ST-539]
- TIM23 and TOM40 degradation ([2]; 18h A/O treatment, Hela-Parkin cells overexpressing USP30): restored TIM23 and TOM40 degradation
- TOM20 ubiquitination versus ST-539 dosage ([2]; A/O treatment, ST-539 at indicated concentrations): close correlation
- loss of TOM20 protein level ([2]; ST-539 at 10 μg/ml, A/O treatment, in the presence of USP30): ~ 90%
- A/O induced mitophagy (lysosomal positive mt-Keima) ([3]; ST-539 3μg/ml prior to A/O, HeLa-Parkin cells expressing USP30): restored A/O induced mitophagy
- mitophagy in the absence of mitochondrial stress ([3]; cellular studies, no mitochondrial stress): minimal change
- A/O induced TOM20 ubiquitination and decline in TOM20 level ([4]; cells expressing ectopic Parkin and endogenous PINK1, ST-539 1 or 3μg/ml): further potentiated
- TOM20 ubiquitination independent of PINK1/Parkin ([4]; long term treatment (18 h), 3μg/ml ST-539, WT Hela or PINK1 KO cells): did not promote TOM20 ubiquitination
- basal and maximal respiration [5]: slight increase
- elongation of mitochondria ([6]; Mfn2−/− MEF cells): did not induce the elongation of mitochondria significantly
- mitochondrial morphology ([6]; wild type MEFs): failed to change the mitochondrial morphology
- AUC0-inf [7]: 4240 ng·h/mL
- AUC0-last [7]: 4162 ng·h/mL
- Cmax [7]: 1427 ng/mL
- MRT0-inf [7]: 4.27 h
- MRT0-last [7]: 3.86 h
- Tlast [7]: 24.0 h
- Tmax [7]: 1.33 h
- area under the plasma drug concentration-time curve (AUC) [7]: ~ 4.2 μg•h/ml
- maximum plasma concentration (Cmax) [7]: about 1.4 μg/ml
- Tissue concentration, Brain, Mean [8]: 17.4 ng/g
- Tissue concentration, Heart, Mean [8]: 37.0 ng/g
- LC3-II/LC3-I ratio (LC3 I/II immunoblotting) ([9]; 25mg/kg/day for 5 days, heart versus control hearts): increase; also recorded: increased levels of LC3-II
- cardiac mitophagy (mt-Keima red signal in the heart tissue) ([9]; 25mg/kg/day i.p. for 5 days, heart): marked induction of the red signal
- mitophagic flux in the hippocampus of the brain ([9]; 25mg/kg/day i.p. for 5 days, hippocampus (data not shown)): remains unchanged
- mitophagic flux in the liver ([9]; 25mg/kg/day i.p. for 5 days, liver): remains unchanged
- safety of the current dosage in mice [10]: appears to be safe
- inhibition of USP30 enzyme function in vitro [11]: selectively inhibit USP30 enzyme function
